Reference: publication PMC3483362 (Journal of inorganic biochemistry, 2012)
“Also recorded” adds a separate entry of the source.

How the values were obtained:
[1] = test system: Jurkat sh-Bak cells (Bax/Bak-deficient Jurkat cells); assay: Activity against apoptosis-resistant cells; type: cell-based, human; conditions: cisplatin-resistant
plasmid (pBR322) DNA = assay: Electrophoresis mobility shift assay; type: binding; conditions: 37 °C, 20 h, increasing molar ratios
Summary of the method: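 pBR322 plasmid DNA (20 µg/mL) in 5 mM Tris/HCl, 50 mM NaClO₄, pH 7.39 was incubated with test compound at compound/DNA molar ratios of 0.25–4.0, 37 °C, 20 h, in the dark. Free DNA and cisplatin-DNA served as controls. Samples ran on 1% agarose in TAE for 1.5 h at 80 V, with GelRed staining for 30 min.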

[2] = Stability in solution by 31P{1H} and 1H NMR; type: physicochemical; conditions: RT
Solubility = type: physicochemical
[3] = test system: human Jurkat-T acute lymphoblastic leukemia cells; assay: Cytotoxicity by modified MTT-reduction method, 24 h; type: cell-based
Calf Thymus DNA = assay: Interaction with CT DNA by circular dichroism; type: binding; conditions: drug/DNA ratios 0.1-1.0, 37 °C, 20 h
Summary of the method: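 CT DNA (195 µM) in 5 mM Tris/HCl, 50 mM NaClO₄, pH 7.39 received test compound from fresh 5 mM stocks in DMSO-H₂O (1:99). Mixtures were kept 20 h at 37 °C in the dark. CD spectra were recorded at 25 °C over 220–320 nm, blank-corrected, smoothed with a Savitzky-Golay filter, and expressed in molar ellipticity.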

[4] = biological target: human serum albumin (HSA) (Homo sapiens, UniProt P02768); assay: HSA fluorescence quenching; type: binding; conditions: excitation 295 nm, HSA 10 µM, phosphate buffer pH 7.39; compared to cisplatin
Chain of human serum albumin (HSA) (P02768 25-609): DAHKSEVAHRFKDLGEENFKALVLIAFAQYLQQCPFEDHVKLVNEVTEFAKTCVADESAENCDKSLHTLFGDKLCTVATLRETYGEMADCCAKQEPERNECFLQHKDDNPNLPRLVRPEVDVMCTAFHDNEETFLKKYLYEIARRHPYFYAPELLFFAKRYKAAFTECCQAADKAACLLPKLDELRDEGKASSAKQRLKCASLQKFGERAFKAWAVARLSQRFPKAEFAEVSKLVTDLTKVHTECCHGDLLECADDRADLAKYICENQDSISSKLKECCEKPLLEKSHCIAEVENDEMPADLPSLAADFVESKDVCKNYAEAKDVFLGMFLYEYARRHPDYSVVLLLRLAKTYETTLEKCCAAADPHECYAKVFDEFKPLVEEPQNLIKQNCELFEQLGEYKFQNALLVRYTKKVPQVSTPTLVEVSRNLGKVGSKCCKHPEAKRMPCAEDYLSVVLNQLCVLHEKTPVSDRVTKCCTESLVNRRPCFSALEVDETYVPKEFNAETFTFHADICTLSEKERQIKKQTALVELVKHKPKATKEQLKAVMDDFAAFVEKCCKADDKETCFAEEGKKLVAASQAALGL
Summary of the method: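 HSA (10 µM) in phosphate buffer pH 7.39 received ten successive additions from an 8 mM DMSO stock of test compound, with a read 240 s after each. Tryptophan excitation was at 295 nm and emission was recorded at 300–450 nm at room temperature. Data were fitted to the Stern-Volmer equation F₀/F = 1 + K_SV[Q].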

Jurkat cells = assay: Cell death pathway; type: cell-based, human; conditions: 24 h, concentrations for IC50 values
Summary of the method: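 Jurkat cells (5 ×10⁵ cells/ml) exposed to test compound for 24 h. Nuclei stained with Hoechst (10 µg/ml) and photographed under UV light. For flow cytometry, cells were held in annexin binding buffer (140 mM NaCl, 2.5 mM CaCl₂, 10 mM Hepes/NaOH, pH 7.4) with fluorescent AnnexinV (0.5 µg/ml) and 7-AAD (50ng/µl) at 37 °C for 15 min, then diluted with buffer and counted.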

[5] = test system: DU-145 human prostate cancer cells; assay: Cytotoxicity by modified MTT-reduction method, 24 h; type: cell-based; conditions: DU-145 cells
Summary of the method: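 DU-145 cells were grown in RPMI 1640 with 5% FCS, L-glutamine and penicillin/streptomycin, seeded at 1 ×10⁵ cells/mL and allowed to attach. […] After 24 h, proliferation was read by a modified MTT-reduction method and IC₅₀ derived.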

[6] = test system: DU-145 human prostate cancer cells; assay: Cell death pathway; type: cell-based; conditions: 24 h
Summary of the method: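 DU-145 cells in RPMI 1640 with 5% FCS, L-glutamine and penicillin/streptomycin were seeded at 1×10⁵ cells/mL and allowed to attach. Test compound (1% DMSO, diluted in water) was given for 24 h. Nuclei were stained with Hoechst (10 µg/ml) and imaged under UV. For flow cytometry, cells went into Hepes pH 7.4 annexin buffer with Annexin V conjugate (0.5 µg/ml) and 7-AAD, 37 °C, 15 min.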

[7] = test system: MOLT-4 human leukemia cell line; conditions: read-out: IC50 MOLT-4; cited from earlier work

| SMILES | toxicity to Jurkat sh-Bak cells [1] | effect on electrophoretic mobility of pBR322 forms (plasmid (pBR322) DNA) | stable in DMSO solution (time) ([2]; DMSO) | stable in H2O (time) ([2]; H2O) | solubility in H2O (Solubility; H2O) | times more cytotoxic than cisplatin [3] | effect on CD spectrum of CT DNA / interaction with CT DNA (Calf Thymus DNA) | quenching of HSA fluorescence [4] | cell death in Jurkat cells (Jurkat cells) | times more cytotoxic than cisplatin [5] | solubility at concentrations required for ITC (Solubility; ITC conditions, phosphate buffer) | cell death / growth in DU-145 cells [6] | IC50 [7] |
| --- | --- | --- | --- | --- | --- | --- | --- | --- | --- | --- | --- | --- | --- |
| N.N.[Cl][Pt][Cl] [Cisplatin, reference compound] | activity is totally dependent on the presence of functional Bax and Bak | decrease in mobility of the CCC form and an increase in mobility of the OC form | – | – | – | – | – | – | – | – | – | – | – |
| O=C(N=P12CN3CN(CN(C3)C1)C2)c1ccccn1 [Compound 1, TPA=N-C(O)-2-NC5H4 (N,N-IM)] | – | does not cause any shift for either form | 14 days | 3 h | soluble | – | – | – | – | – | – | – | – |
| O=C1[N-][Au]([Cl])([Cl])[n+]2ccccc21 [Compound 5, [AuCl2(HN-C(O)-2-NC5H4)]] | exhibited some toxicity | – | – | – | – | seven | decrease in helicity (destabilizing effect); also recorded: interacts more strongly with DNA most likely by intercalation | higher quenching | induced cell death in Jurkat cells; also recorded: induce both necrotic and apoptotic cell death | 4 times | poor solubility at the required concentrations | do not induce cell death in DU-145 at 24 h | 3.1 µM |
